Measured values published in ChEMBL document CHEMBL5653631, “A Potent and Selective ULK1 Inhibitor Suppresses Autophagy and Sensitizes Cancer Cells to Nutrient Stress” (iScience, 2018).
Values belong to the compound of their own block, whether it stands above or below them.

Key:
[1] = molecular target: Calcium/calmodulin-dependent protein kinase type 1G (Homo sapiens) (UniProt Q96NX5); experiment: Inhibition of human recombinant CaMK1g at 500 nM in presence of ATP by radiometric assay relative to control
[2] = molecular target: Cyclin-dependent kinase 4 (Homo sapiens) (UniProt P11802); experiment: Inhibition of human recombinant CDK4 at 500 nM related to control ULK1
[3] = molecular target: T1, Serine/threonine-protein kinase DCLK2 (Homo sapiens) (UniProt Q8N568); experiment: Inhibition of human recombinant DCAMKL2 at 500 nM related to control ULK1
T1 sequence (whole entry): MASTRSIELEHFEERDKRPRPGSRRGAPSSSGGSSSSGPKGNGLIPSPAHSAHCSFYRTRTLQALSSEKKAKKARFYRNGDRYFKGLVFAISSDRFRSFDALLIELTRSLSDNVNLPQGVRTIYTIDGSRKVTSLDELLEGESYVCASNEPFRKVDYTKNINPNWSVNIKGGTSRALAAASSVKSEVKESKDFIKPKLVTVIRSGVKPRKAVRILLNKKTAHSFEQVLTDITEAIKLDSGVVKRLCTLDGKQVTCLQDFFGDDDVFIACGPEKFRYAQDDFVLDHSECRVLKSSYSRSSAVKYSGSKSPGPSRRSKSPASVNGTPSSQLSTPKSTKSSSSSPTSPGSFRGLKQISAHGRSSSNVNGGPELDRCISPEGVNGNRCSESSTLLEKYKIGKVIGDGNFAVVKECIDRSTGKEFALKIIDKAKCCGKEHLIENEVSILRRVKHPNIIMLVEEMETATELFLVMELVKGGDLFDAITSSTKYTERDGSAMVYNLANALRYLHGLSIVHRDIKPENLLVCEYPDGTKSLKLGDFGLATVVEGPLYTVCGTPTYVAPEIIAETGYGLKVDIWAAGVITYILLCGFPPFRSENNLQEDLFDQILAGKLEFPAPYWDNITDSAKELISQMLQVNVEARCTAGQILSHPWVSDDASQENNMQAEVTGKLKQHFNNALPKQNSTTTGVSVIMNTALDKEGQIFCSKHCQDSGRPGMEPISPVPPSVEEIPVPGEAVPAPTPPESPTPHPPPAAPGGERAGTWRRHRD

[4] = molecular target: Ribosomal protein S6 kinase alpha-2 (Homo sapiens) (UniProt Q15349); experiment: Inhibition of human recombinant RSK3 at 500 nM related to control ULK1
[5] = molecular target: Tyrosine-protein kinase Fyn (Homo sapiens) (UniProt P06241); experiment: Inhibition of human recombinant FYN at 40 nM in presence of ATP by radiometric assay relative to control
[6] = molecular target: SRSF protein kinase 3 (Homo sapiens) (UniProt Q9UPE1); experiment: Inhibition of human recombinant MSSK1 at 40 nM in presence of ATP by radiometric assay relative to control
[7] = molecular target: Calcium/calmodulin-dependent protein kinase type 1B (Homo sapiens) (UniProt Q6P2M8); experiment: Inhibition of human recombinant CaMK1b at 40 nM related to control ULK1
[8] = molecular target: Platelet-derived growth factor receptor beta (Homo sapiens) (UniProt P09619); experiment: Inhibition of human recombinant PDGFRb at 40 nM related to control ULK1
[9] = molecular target: Serine/threonine-protein kinase N1 (Homo sapiens) (UniProt Q16512); experiment: Inhibition of human recombinant PKN1 at 40 nM related to control ULK1
[10] = molecular target: Serine/threonine-protein kinase 4 (Homo sapiens) (UniProt Q13043); experiment: Inhibition of human recombinant MST1 at 40 nM in presence of ATP by radiometric assay relative to control
[11] = molecular target: Bone morphogenetic protein receptor type-1B (Homo sapiens) (UniProt O00238); experiment: Inhibition of human recombinant BMPR1B at 15 nM in presence of ATP by radiometric assay relative to control
Outline: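 Part of a radiometric in vitro activity panel of 327 recombinant human kinases. Each kinase was tested in duplicate at one inhibitor concentration. Activity remaining was expressed as a percentage of the vehicle control, and percent inhibition was taken as 100 minus that value.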

[12] = molecular target: Calcium/calmodulin-dependent protein kinase type II subunit delta (Homo sapiens) (UniProt Q13557); experiment: Inhibition of human recombinant CaMK2d at 15 nM related to control ULK1
[13] = molecular target: T2, Ephrin type-A receptor 8 (Homo sapiens) (UniProt P29322); experiment: Inhibition of human recombinant EphA8 at 15 nM related to control ULK1
T2 sequence (whole entry): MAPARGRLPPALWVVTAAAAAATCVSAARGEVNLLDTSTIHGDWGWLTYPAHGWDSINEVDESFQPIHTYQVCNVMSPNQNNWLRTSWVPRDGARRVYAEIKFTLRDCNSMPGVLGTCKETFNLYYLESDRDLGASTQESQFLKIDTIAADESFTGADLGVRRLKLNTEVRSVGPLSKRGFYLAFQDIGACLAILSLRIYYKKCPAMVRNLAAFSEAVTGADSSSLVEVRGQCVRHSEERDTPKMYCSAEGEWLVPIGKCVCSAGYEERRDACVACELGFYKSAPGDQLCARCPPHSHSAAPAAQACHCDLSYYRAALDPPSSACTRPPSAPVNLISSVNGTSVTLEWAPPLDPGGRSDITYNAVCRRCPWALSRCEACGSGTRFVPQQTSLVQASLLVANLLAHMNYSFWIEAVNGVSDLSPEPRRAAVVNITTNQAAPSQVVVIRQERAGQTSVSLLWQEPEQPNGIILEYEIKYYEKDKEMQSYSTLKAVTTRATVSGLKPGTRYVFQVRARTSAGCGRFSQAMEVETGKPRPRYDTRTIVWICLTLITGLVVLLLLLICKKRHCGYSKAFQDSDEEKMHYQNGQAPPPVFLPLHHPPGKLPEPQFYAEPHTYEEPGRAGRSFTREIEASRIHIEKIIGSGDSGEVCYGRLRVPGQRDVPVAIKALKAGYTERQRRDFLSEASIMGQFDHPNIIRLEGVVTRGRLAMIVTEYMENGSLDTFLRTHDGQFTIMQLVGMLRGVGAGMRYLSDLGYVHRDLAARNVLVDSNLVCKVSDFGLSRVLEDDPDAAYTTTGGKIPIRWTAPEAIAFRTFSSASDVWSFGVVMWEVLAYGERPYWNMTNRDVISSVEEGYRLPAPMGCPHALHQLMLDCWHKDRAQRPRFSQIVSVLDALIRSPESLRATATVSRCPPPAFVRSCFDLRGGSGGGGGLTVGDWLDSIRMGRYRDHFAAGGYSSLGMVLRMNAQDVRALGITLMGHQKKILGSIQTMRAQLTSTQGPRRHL

[14] = molecular target: Serine/threonine-protein kinase NIM1 (Homo sapiens) (UniProt Q8IY84); experiment: Inhibition of human recombinant NIM1 at 15 nM related to control ULK1
[15] = molecular target: Serine/threonine-protein kinase N1 (Homo sapiens) (UniProt Q16512); experiment: Inhibition of human recombinant PKN1 at 15 nM related to control ULK1

Serine/threonine-protein kinase N1 (Homo sapiens), sequence (Q16512 2-942 limits assumed): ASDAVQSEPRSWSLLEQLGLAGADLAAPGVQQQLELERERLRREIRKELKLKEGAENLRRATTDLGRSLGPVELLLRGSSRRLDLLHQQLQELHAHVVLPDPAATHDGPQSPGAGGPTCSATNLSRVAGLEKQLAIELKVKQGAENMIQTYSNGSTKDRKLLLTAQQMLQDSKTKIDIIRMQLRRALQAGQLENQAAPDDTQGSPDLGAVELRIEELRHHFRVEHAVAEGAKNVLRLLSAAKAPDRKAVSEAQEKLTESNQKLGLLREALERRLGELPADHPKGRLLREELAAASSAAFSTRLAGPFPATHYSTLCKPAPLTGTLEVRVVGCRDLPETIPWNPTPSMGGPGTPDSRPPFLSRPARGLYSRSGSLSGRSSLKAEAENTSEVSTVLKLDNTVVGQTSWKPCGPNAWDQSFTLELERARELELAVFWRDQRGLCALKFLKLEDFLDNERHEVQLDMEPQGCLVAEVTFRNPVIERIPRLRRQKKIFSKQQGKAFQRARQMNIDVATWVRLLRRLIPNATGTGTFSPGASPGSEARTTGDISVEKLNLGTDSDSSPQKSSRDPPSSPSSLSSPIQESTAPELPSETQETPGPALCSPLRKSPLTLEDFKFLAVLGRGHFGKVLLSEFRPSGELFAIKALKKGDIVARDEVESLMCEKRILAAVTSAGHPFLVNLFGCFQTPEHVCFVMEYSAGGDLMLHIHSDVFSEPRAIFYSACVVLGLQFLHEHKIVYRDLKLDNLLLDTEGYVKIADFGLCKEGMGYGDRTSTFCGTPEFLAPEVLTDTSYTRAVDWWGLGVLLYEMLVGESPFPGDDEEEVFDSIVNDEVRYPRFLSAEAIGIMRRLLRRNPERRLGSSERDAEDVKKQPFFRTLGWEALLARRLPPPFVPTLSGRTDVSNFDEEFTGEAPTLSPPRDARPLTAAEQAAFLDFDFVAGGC
Calcium/calmodulin-dependent protein kinase type II subunit delta (Homo sapiens), sequence (Q13557 whole entry): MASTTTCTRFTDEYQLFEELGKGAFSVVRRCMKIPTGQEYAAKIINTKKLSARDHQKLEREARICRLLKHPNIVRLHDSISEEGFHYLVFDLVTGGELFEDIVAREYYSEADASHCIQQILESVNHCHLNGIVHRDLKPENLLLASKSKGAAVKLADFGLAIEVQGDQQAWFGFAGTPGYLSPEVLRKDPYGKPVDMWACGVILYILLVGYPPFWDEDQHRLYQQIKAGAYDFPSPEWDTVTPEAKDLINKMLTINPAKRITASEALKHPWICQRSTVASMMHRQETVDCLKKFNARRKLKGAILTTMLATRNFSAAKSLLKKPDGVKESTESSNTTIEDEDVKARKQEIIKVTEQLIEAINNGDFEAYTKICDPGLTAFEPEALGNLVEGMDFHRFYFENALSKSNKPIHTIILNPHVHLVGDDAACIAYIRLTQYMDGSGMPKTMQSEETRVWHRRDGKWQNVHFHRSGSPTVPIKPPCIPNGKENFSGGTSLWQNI
Calcium/calmodulin-dependent protein kinase type 1G (Homo sapiens), sequence (Q96NX5 whole entry): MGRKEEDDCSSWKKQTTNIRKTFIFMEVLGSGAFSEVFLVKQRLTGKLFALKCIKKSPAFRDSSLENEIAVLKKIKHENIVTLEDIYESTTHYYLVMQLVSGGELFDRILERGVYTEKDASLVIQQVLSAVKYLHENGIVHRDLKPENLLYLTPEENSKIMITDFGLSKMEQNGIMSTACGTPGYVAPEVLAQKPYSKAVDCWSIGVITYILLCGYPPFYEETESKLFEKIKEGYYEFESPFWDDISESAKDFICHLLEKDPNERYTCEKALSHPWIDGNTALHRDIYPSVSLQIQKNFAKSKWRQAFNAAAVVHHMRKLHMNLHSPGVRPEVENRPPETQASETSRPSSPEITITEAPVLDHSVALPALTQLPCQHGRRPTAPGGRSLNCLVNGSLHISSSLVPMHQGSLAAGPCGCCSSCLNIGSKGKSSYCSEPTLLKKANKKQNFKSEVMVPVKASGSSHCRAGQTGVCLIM
Platelet-derived growth factor receptor beta (Homo sapiens), sequence (P09619 whole entry): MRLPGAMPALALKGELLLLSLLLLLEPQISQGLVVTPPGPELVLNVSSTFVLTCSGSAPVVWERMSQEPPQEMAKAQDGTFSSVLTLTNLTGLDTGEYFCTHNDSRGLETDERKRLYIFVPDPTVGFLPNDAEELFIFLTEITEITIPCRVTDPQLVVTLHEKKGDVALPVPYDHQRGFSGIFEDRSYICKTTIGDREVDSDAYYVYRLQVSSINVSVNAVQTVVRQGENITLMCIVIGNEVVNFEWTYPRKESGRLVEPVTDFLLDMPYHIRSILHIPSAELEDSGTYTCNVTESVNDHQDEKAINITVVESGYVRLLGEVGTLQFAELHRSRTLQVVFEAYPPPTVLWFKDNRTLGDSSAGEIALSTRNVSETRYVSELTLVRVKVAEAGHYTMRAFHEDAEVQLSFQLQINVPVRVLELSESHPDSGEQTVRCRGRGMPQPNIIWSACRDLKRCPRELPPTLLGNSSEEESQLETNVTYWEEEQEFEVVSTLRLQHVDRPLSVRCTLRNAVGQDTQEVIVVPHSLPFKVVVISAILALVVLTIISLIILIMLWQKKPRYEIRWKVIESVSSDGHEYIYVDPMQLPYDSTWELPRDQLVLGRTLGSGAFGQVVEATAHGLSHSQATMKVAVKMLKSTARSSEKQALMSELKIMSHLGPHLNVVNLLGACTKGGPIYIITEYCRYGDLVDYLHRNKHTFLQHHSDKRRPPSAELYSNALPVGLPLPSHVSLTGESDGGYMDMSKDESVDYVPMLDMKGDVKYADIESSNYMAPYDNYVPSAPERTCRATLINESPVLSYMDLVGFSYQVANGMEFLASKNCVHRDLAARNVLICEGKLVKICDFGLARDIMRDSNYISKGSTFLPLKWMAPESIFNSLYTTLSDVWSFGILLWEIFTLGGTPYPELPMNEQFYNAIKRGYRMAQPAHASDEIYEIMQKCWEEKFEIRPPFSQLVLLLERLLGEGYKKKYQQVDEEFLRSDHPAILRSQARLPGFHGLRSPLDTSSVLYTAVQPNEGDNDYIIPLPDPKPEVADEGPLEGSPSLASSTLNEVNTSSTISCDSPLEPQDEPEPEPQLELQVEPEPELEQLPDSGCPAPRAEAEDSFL
Cyclin-dependent kinase 4 (Homo sapiens), sequence (P11802 whole entry): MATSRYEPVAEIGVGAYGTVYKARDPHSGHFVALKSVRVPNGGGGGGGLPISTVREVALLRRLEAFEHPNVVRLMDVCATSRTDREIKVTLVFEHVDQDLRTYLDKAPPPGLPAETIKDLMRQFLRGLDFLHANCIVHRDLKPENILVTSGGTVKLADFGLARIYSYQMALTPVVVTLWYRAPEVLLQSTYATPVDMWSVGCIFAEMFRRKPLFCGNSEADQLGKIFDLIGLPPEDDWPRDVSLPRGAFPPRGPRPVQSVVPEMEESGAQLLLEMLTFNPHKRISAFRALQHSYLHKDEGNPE
Calcium/calmodulin-dependent protein kinase type 1B (Homo sapiens), sequence (Q6P2M8 whole entry): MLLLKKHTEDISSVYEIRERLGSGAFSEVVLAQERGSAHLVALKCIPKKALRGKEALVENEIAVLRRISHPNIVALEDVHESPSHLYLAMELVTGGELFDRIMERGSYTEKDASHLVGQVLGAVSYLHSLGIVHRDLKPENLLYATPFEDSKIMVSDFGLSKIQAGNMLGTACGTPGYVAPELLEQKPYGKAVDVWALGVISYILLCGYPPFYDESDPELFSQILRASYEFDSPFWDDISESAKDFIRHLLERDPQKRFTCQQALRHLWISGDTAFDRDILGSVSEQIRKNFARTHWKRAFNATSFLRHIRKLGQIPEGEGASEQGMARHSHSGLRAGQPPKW
Serine/threonine-protein kinase NIM1 (Homo sapiens), sequence (Q8IY84 whole entry): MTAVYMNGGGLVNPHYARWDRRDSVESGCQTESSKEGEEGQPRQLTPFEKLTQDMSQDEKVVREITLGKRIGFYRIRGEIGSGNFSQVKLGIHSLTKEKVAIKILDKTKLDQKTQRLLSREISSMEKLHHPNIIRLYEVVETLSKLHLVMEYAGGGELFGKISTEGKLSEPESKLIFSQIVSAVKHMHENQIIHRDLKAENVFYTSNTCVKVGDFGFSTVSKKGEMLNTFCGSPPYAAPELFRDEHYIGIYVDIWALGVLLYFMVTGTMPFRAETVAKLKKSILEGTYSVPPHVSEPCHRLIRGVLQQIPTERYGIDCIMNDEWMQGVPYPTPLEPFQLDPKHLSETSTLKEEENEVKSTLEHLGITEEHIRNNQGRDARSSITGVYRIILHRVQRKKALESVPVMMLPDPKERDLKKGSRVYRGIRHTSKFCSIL
Bone morphogenetic protein receptor type-1B (Homo sapiens), sequence (O00238 whole entry): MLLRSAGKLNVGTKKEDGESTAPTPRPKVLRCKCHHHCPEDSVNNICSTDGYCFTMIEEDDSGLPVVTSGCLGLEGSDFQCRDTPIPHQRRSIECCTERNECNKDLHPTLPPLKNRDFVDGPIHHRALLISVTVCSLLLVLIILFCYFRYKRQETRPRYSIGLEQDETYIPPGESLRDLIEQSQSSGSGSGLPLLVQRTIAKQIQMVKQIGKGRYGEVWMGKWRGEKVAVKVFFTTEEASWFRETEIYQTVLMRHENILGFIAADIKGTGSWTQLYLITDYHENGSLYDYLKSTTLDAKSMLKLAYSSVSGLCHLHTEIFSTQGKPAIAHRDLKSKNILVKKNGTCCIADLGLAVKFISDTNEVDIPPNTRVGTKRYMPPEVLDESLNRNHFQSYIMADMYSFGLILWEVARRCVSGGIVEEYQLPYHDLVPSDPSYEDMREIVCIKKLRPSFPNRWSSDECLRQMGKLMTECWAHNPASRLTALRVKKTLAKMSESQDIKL

inhibition [1]: 6%
fold change (FC) [2]: 0
fold change (FC) [3]: 0
fold change (FC) [4]: 0.66
Compound: CNC(=O)c1ccccc1Oc1nc(Nc2cc(OC)c(OC)c(OC)c2)ncc1Br

inhibition [5]: 0%
inhibition [6]: 13%
fold change (FC) [7]: 0
fold change (FC) [8]: 0.07
fold change (FC) [9]: 0
inhibition [10]: 0%
Compound: O=C(N[C@@H](C1CC1)C(F)(F)F)c1cc(-c2cnn3cc(-c4ccc(F)cc4)cnc23)cs1

inhibition [11]: 24%
fold change (FC) [12]: 0.23
fold change (FC) [13]: 0
fold change (FC) [14]: 0.07
fold change (FC) [15]: 0
Compound: CC(C)[C@H](NC(=O)c1cc(-c2cnn3cc(-c4ccc(OCCN5CCCCC5)cc4)cnc23)cs1)C(F)(F)F
